Screening data deposited in PubChem by several laboratories.
Hits are enriched below; roughly 5.2% of the tested compounds scored in any of these assays.
AP ELISA ortho – orthogonal test for alternative complement pathway inhibitors; inhibition, % at 5 µM; actives 0.08% (n = 62,000); Human serum alternative complement pathway, LPS-coated ELISA, C3 deposition; tested in compound mixtures;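 active = inhibition above 30% in each of the two pooled mixtures holding the compound, so the lower value exceeds 30%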;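 note: 0% = serum in Mg-EGTA without compound and 100% = EDTA serum blank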
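Medium: diluted human serum in Mg2+-EGTA GVB++. Assay system: human serum complement alternative pathway, C3 deposition onto LPS. Also added: Plate-bound LPS. Technique: Anti-C3 ELISA, OD 450 nm. Measure: percent inhibition. Incubation: 1 h at 37 °C. Dosing: 5 µM each compound, pools of ten, 50 µM per pool.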
WNV NS2B-NS3 inh – WNV NS2B-NS3 proteinase inhibition; P06935; WNV NS2B-NS3 protease, fluorogenic substrate Ex360/Em465; hits give low values; z-score (concentration not given with the values); actives 0.18% (n = 65,000); in the data active = z-score below about -3
Ecoli tolC – E. coli tolC mutant growth inhibition. E. coli BW25113 tolC mutant growth, OD615. growth inhibition, % at 10 µM (by protocol). actives 2.2% (n = 65,000). AID 573;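 active = growth inhibition at or above a cutoff equal to the mean over every tested compound plus 3 SD, cut at about 60% in these data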;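 note: growth measured after 20 h incubation at 37 °C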
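Test system: E. coli BW25113 ΔtolC::kan bacteria; incubation: 37 °C, 20 h exposure; medium: LB broth supplemented with 50 µg/mL kanamycin; read-out basis: percent growth inhibition; signal: A615 absorbance measurement; compound: 10 µM final, single dose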
M1 ag – M1 muscarinic receptor agonism. CHO-M1 cells, Fluo-4 calcium fluorescence, agonist mode; hits give high values. B-score at 10 µM. actives 3% (n = 64,000);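 active = fluorescence rise, raw or as B-score row- and column-corrected plate score, outside the 99.7% band of its plate's samples, either direction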
E coli WT exp – E. coli BW25113 growth inhibition, expanded screen | OD600 absorbance | growth inhibition, % at 100 µM | actives 0.15% (n = 98,000) | AID 710;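 active = growth inhibition above about 50% at one test dose, limit read from the data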;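 note: growth measured after 20 h incubation at 37 °C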
M1 antag – M1 muscarinic receptor (rat) antagonism; CHO-M1 cells, Fluo-4 calcium, ACh EC80 antagonist mode; hits give low values; P08482; B-score at 10 µM; actives 3.4% (n = 64,000);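 active = calcium fluorescence response, raw or row-and-column corrected B-score, differing from the plate sample mean either way at a set confidence level, mostly lower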
Target sequence (P08482 whole entry, looked up): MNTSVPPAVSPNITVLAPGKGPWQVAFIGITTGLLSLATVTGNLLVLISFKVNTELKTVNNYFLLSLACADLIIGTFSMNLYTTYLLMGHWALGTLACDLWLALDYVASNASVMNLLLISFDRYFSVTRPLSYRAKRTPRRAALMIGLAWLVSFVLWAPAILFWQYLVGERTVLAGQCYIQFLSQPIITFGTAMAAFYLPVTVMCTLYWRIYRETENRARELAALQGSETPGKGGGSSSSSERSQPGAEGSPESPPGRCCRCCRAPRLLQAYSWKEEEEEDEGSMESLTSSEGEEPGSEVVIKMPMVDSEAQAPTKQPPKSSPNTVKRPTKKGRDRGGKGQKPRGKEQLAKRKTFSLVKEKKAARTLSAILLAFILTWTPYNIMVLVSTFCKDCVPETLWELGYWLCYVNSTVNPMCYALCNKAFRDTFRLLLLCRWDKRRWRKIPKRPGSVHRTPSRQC
M1 ag confirm – confirmation of rat M1 muscarinic receptor agonists. AID 1488. shares compounds with M1 ag. actives 19% (n = 1,700). fluorescence change (max-min) at 10 µM. CHO-M1 cells, Fluo-4 calcium fluorescence, agonist mode; actives lie on both sides;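 active = fluorescence change differs from the solvent-only DMSO control mean at a set confidence level in both duplicate runs; inconclusive = differs from solvent-only control mean in just one of two runs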;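 note: an EC20 dose of acetylcholine follows compound addition during the same imaging run; raw fluorescence intensity difference in instrument units with no normalization to controls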
M4 agonist ctr – rat M4 muscarinic agonism, M1 counter-screen. shares compounds with M1 ag. CHO M4/Gqi5 cells, Fluo-4 calcium fluorescence, agonist mode; actives lie on both sides. fluorescence change (max-min) at 10 µM. actives 9% (n = 1,700);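 active = fluorescence change differing from the plate's solvent-only control wells at 99.7% confidence in both duplicates, whether higher or lower; inconclusive = differs from solvent controls in only one of two duplicates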
* = called active by the depositor.

How did Cn1c2ccccc2c2c(C(=O)N3CCC4(CC3)OCCO4)cn(C3CCCCC3)c(=O)c21 do in these assays?
AP ELISA ortho: 0; WNV NS2B-NS3 inh: 0.73; Ecoli tolC: -3; M1 ag: 4.3*; E coli WT exp: 3; M1 antag: -0.67; M1 ag confirm: -14; M4 agonist ctr: -54

What do the screens show for `CC(C)Cn1cc(C(=O)N2CCC3(CC2)OCCO3)c2c3ccccc3n(C)c2c1=O`?
AP ELISA ortho: 18; WNV NS2B-NS3 inh: 0.03; Ecoli tolC: -1; M1 ag: 3*; E coli WT exp: 9; M1 antag: -1.6; M1 ag confirm: -2; M4 agonist ctr: -19

Results for O=C(O)C1CN2CCC1CC2 (centres undefined) ?
AP ELISA ortho: 5; WNV NS2B-NS3 inh: -0.11; Ecoli tolC: -12; M1 ag: 13*; E coli WT exp: -12; M1 antag: -0.16; M1 ag confirm: 233*; M4 agonist ctr: -34

What do the screens show for `Fc1ccccc1CCNCc1cccc(Cl)c1Cl`?
E coli WT exp: 28

What do the screens show for `CCC(C)N1C(=O)NC(=O)C2(Cc3c(ccc4ccccc34)N(C)C2)C1=O` (centres undefined)?
AP ELISA ortho: -6; WNV NS2B-NS3 inh: 0.39; Ecoli tolC: 50; M1 ag: 13*; E coli WT exp: 3; M1 antag: -2.1; M1 ag confirm: inconclusive; M4 agonist ctr: inconclusive

How did O=C1NC(=O)C2(C(=O)N1)C(c1ccc(F)cc1)NC(=S)NC2c1ccc(F)cc1 (centres undefined) do in these assays?
E coli WT exp: 3

How did O=C(C1CCC(=O)N1Cc1ccccc1Cl)N1CCC2(CC1)OCCO2 (centres undefined) do in these assays?
E coli WT exp: 7

How did O=C1NC(=O)C2(Cc3c(nc4ccccn4c3=O)N3CCCCCC32)C(=O)N1Cc1ccccc1 (centres undefined) do in these assays?
AP ELISA ortho: 14; WNV NS2B-NS3 inh: -1.2; Ecoli tolC: 28; M1 ag: 12*; E coli WT exp: 11; M1 antag: 0.26; M1 ag confirm: -11; M4 agonist ctr: -22

How did O=C(c1cccs1)C1CN2CCC1CC2 (centres undefined) do in these assays?
AP ELISA ortho: -1; WNV NS2B-NS3 inh: 0.39; Ecoli tolC: -14; M1 ag: 8.4*; E coli WT exp: 3; M1 antag: -5.5*; M1 ag confirm: 32; M4 agonist ctr: 15

Results for Cn1cc(C(=O)N2CCC3(CC2)OCCO3)c2c3ccccc3n(C)c2c1=O ?
AP ELISA ortho: 12; WNV NS2B-NS3 inh: -0.15; Ecoli tolC: 11; M1 ag: -0.089; E coli WT exp: -2; M1 antag: 0.0014

What do the screens show for `CCOc1cccc(OCC)c2c(C)[n+](CC3CCCO3)c(C)c1-2` (centres undefined)?
E coli WT exp: 7

How did N[C@@H](Cc1c[nH]c2ccccc12)c1nnc(SCc2ccc(Cl)cc2)o1 do in these assays?
AP ELISA ortho: 18; WNV NS2B-NS3 inh: 1.1; Ecoli tolC: 31; M1 ag: 0.094; E coli WT exp: 21; M1 antag: -0.034

What do the screens show for `Cc1ccccc1NC1=NCC(C)S1` (centres undefined)?
AP ELISA ortho: 10; WNV NS2B-NS3 inh: 0.25; Ecoli tolC: -2; M1 ag: -0.054; E coli WT exp: 5; M1 antag: -0.43

Results for CN(C(=O)c1ccco1)C1(c2ccccc2Cl)CCCCC1=O (centres undefined) ?
AP ELISA ortho: -7; WNV NS2B-NS3 inh: -0.77; Ecoli tolC: 18; M1 ag: 0.05; E coli WT exp: 7; M1 antag: 0.39

What do the screens show for `Cc1ccc(S(=O)(=O)Nc2cc(C(=O)N3CCC4(CC3)OCCO4)ccc2N2CCCCC2)cc1`?
AP ELISA ortho: 6; WNV NS2B-NS3 inh: -0.21; Ecoli tolC: 9; M1 ag: 2.8*; E coli WT exp: -14; M1 antag: -0.42; M1 ag confirm: -9.9; M4 agonist ctr: -20

What do the screens show for `Nc1c(C(=O)OC2CCCCC2)c2nc3ccccc3nc2n1CC1CCCO1` (centres undefined)?
AP ELISA ortho: 8; WNV NS2B-NS3 inh: 0.95; Ecoli tolC: 26; M1 ag: 4.1*; E coli WT exp: 3; M1 antag: 0.2; M1 ag confirm: -8.5; M4 agonist ctr: -46

How did CCN(CC)c1ccc(N=Cc2c(O)n(-c3ccccc3C)c(=O)[nH]c2=O)cc1 do in these assays?
AP ELISA ortho: 0; WNV NS2B-NS3 inh: -0.28; Ecoli tolC: -10; M1 ag: 22*; E coli WT exp: 9; M1 antag: -0.55; M1 ag confirm: 46; M4 agonist ctr: 17

What do the screens show for `COc1ccc2c(c1)CC1(CN2C)C(=O)NC(=O)N(CCc2ccccc2)C1=O` (centres undefined)?
AP ELISA ortho: 6; WNV NS2B-NS3 inh: -0.6; Ecoli tolC: -7; M1 ag: -1.7; E coli WT exp: 8; M1 antag: 0.89

How did CCOC(=O)c1nc2ccccc2c(=O)n1-c1cccc(C)c1 do in these assays?
E coli WT exp: 2

What do the screens show for `CC(=O)OC1(Cc2ccccc2)CN2CCC1c1ccccc12` (centres undefined)?
AP ELISA ortho: 11; WNV NS2B-NS3 inh: -0.16; Ecoli tolC: 7; M1 ag: -0.59; E coli WT exp: 3; M1 antag: -0.087

What do the screens show for `CCCNC(=O)c1c(N)n(CC2CCCO2)c2nc3ccccc3nc12` (centres undefined)?
AP ELISA ortho: 11; WNV NS2B-NS3 inh: 0.86; Ecoli tolC: 0; M1 ag: -0.8; E coli WT exp: 12; M1 antag: -0.77

How did CCN1CCN(CC(=O)c2c(C)n(Cc3ccccc3)c3ccc(OC)cc23)CC1 do in these assays?
E coli WT exp: 8

Results for COc1ccc2nc(NC(=O)CCc3nc(C4=CCN(C)CC4)no3)sc2c1 ?
AP ELISA ortho: 15; WNV NS2B-NS3 inh: 0.74; Ecoli tolC: 1; M1 ag: 5.1*; E coli WT exp: 5; M1 antag: -0.23; M1 ag confirm: -1.6; M4 agonist ctr: -41

How did C[C@H]1OC[C@@H](C[N+](C)(C)C)O1 do in these assays?
AP ELISA ortho: 14; WNV NS2B-NS3 inh: -1; Ecoli tolC: 2; M1 ag: 48*; M1 antag: -9.7*; M1 ag confirm: 527*; M4 agonist ctr: 220*
